# Measurements pooled from the literature.
# Lines come from different studies, so protocols differ.
# Target: Insulin receptor (INSR, Homo sapiens, UniProt P06213)
SMILES,test,setting,remaining binding
CN(C)C(=O)Cn1cc(-c2nc(C3(c4ccc(-c5cnc(N)nc5)cc4)CC3)no2)cn1,"cell-free assay, competition with immobilised ligand",1 µM,90%
CC1CCCN1c1nccc(-c2cnn3ncccc23)n1 (stereo not shown),binding,1 µM,86%
COc1cnc(Nc2cccc(S(N)(=O)=O)c2)nc1N1CCN(c2ccccc2)C(=O)C1,"binding, competition with immobilised ligand",1 µM,96%
CN([C@@H]1CCc2c(CC(=O)O)c3ccccc3n2C1)S(=O)(=O)c1ccc(F)cc1,"cell-free assay, competition with immobilised ligand",1 µM,100%
C[C@@H]1CCN(c2nccc(-c3cnn4ncccc34)n2)C1,binding,1 µM,72%
CC(C)(C)c1ccc(-c2nc(CBr)nn2-c2cccc(O)c2)cc1,"cell-free assay, competition with immobilised ligand",10 µM,93%
O=C(NCCCN1CCOCC1)c1ccc(Nc2ncc(Cl)c(-c3ccc(Cl)s3)n2)cc1,"binding, competition with immobilised ligand",1 µM,29%
N[C@@H]1CCN(c2nccc(-c3cnn4ncccc34)n2)C1,binding,1 µM,100%
FC(F)(F)Oc1cccc(-c2cnc3ccc(-c4ccncc4)nn23)c1,"cell-free assay, competition with immobilised ligand",5 µM,88%
Nc1ncc2c(n1)-c1c([nH]c3ccc(C#CC4CC4)cc13)CCCC2,"binding, competition with immobilised ligand",1 µM,80%
COc1ccnn2ncc(-c3ccnc(N(C)C)n3)c12,binding,1 µM,96%
C[C@@H]1CN(c2ccc3ncc(-c4ccc5[nH]nc(C6CC6)c5c4)n3n2)C[C@H](C)O1,"binding, competition with immobilised ligand",0.5 µM,81%
O=C(Nc1c[nH]nc1C(=O)NC1CCNCC1)c1cc(F)cc(F)c1,"binding, competition with immobilised ligand",1 µM,100%
COc1cnc(Nc2cccc(S(N)(=O)=O)c2)nc1N1CCN(c2ccccc2)CC1,"binding, competition with immobilised ligand",1 µM,81%
c1cnn2ncc(-c3ccnc(N4CCC45COC5)n3)c2c1,binding,1 µM,73%
CCS(=O)(=O)c1cc2cc(C[C@](O)(CC(C)(C)c3ccc(F)cc3C(N)=O)C(F)(F)F)[nH]c2cn1,"cell-free assay, competition with immobilised ligand",1 µM,94%
CN(C)c1nccc(-c2cnn3ncccc23)n1,binding,1 µM,79%
CN(C)c1ncnc(-c2ccc3nc(Nc4cc(CN5CCN(C(=O)CC(F)(F)F)CC5)ccn4)[nH]c3c2)c1Cl,"cell-free assay, competition with immobilised ligand",1 µM,100%
COc1ncc2cc3ccccc3nc2c1C#N,"cell-free assay, competition with immobilised ligand",5 µM,100%
O=C(Nc1cccnn1)N1CCC(=Cc2cccc(Oc3ccc(C(F)(F)F)cn3)c2)CC1,"cell-free assay, competition with immobilised ligand",1 µM,100%
C[C@@H](c1ccc(-n2cnc3c(N)ncnc32)cc1)N1CCc2nn(C)c(Cc3ccccc3)c2C1=O,"binding, competition with immobilised ligand",0.1 µM,100%
CS(=O)(=O)NCC[C@H](NC(=O)c1cncc2c1cnn2-c1ccc(F)cc1)c1ccnc(S(C)(=O)=O)c1,"cell-free assay, competition with immobilised ligand",1 µM,92%
O=C(c1ccc(Nc2nccc(-c3cc4ccccc4s3)n2)cc1)N1CCC(N2CCCC2)CC1,"binding, competition with immobilised ligand",1 µM,66%
CCC(=O)N[C@H]1CC[C@@H](C(=O)N(C)c2ccc(-c3nc4ccccc4o3)cc2)C1,"cell-free assay, competition with immobilised ligand",1 µM,91%
O=C(c1ccc(Nc2ncc(Cl)c(-c3cc4ccccc4s3)n2)cc1)N1CCC(N2CCCC2)CC1,"binding, competition with immobilised ligand",1 µM,6.1%
